Experimental data published in PubChem BioAssay.
Results filed as inconclusive are left out.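 Rule for the calls, unless noted: active = inhibition over a set limit, the all-compound mean plus 3 SD, in both replicate runs; inconclusive = over that limit in just one replicate run; inactive = at or under that limit in both runs.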

What was measured:
[1] = OD615 S. cerevisiae growth inhibition, permissive medium, pilot counter-assay, permissive growth control for S. cerevisiae lifespan shortening project (AID 705;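 active = growth inhibition above 25% in both replicates, a cutoff set 3 SD above the mean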); conditions: OD615, 24 h, at 10 µM, stronger effect = higher value
Procedure, shortened: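 System: Engineered DeaD yeast | Buffer or medium: SC raffinose/galactose permissive medium | Incubation: Cells pre-grown 4 h, then 24 h compound exposure, 30 °C humidified | Measured by: Absorbance (optical density) at 615 nm | Read-out: Reduction in yeast growth (OD615)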

[2] = Restrictive medium S. cerevisiae growth inhibition, OD615, pilot screen of yeast lifespan reduction project, restrictive growth control (AID 706;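 active = growth inhibition above a set limit, 3 SD over mean compound inhibition, in both replicates, cut at about 43% in these data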;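 note: modified DeaD lifespan yeast strain shifted to restrictive glucose medium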); conditions: OD615, 48 h, at 10 µM, stronger effect = higher value
Procedure, shortened: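 Material: modified S. cerevisiae; Medium: glucose-based CSMM-D restrictive medium; Compound dosing: one concentration, 10 µM final, 0.25% DMSO; Incubation: 48 h compound exposure at 30 °C; Measured by: OD615.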

[3] = viability gain of MRP-1-high H69AR cells under doxorubicin, pilot screen, MRP-1 activator project, CellTiter-Glo, duplicate (AID 807;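 active = viability increase at or above a cutoff of the median across tested compounds plus 3 SD, cut at about 8.5% in these data, passing the limit was not always enough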;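 note: compound pretreatment 18-22 h then 72 h combined with doxorubicin; 0% = doxorubicin alone and 100% = vehicle without doxorubicin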); conditions: H69AR viability with doxorubicin, CellTiter-Glo luminescence; at 10 µM; stronger effect = higher value
[4] = growth suppression of beta-catenin knockout HCT116, pilot screen, human colon tumor cells (AID 823;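 active = cell viability at or below a set limit in both duplicate runs, the limit being the all-compound median minus 4 SD, cut at about 23% in these data, passing the limit was not always enough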;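 note: 0% = wells killed by 20 µM Hyamine and 100% = untreated DMSO cell wells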); conditions: CellTiter-Glo, 60 h, at 10 µM, stronger effect = lower value
[5] = growth suppression of PTEN-deleted HCT116, pilot screen, cell-based, HCT116 clonal line, CellTiter-Glo (AID 824;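 active = viability at or below 27.92% in each of two runs, the all-compound median minus 4 SD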;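 note: 0% = 20 µM Hyamine control and 100% = vehicle cell control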); conditions: 60 h, at 10 µM, stronger effect = lower value
[6] = inhibitors of the yeast RAM network, pilot screen, dse1pr::URA3 reporter, 5-FOA selection (AID 869);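 note: 0% = DMSO wells with no growth and 100% = 10 µM 1-NA-PP1 with full growth; RAM network block rescues cells from 5-FOA so hits raise OD615 growth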; conditions: S. cerevisiae dse1pr::URA3 5-FOA growth, OD615, 2 d; at 10 µM; stronger effect = higher value; strain carries analog-sensitive mutant Cbk1 kinase
[7] = RAM signaling pathway blockade in yeast – S. cerevisiae, Pdr1DBD-CYC8 efflux-inhibited sensitized strain, primary screen (AID 1298;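 active = RAM network inhibition above 8.4% in each of two replicates, 3 SD over the compound average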;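 note: 0% = DMSO untreated cells without growth and 100% = 10 µM 1-NA-PP1 full growth; higher means more yeast growth rescued from 5-FOA killing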); conditions: S. cerevisiae cbk1-as DSE1-URA3 strain, 5-FOA growth OD615, 2 d; at 50 µM; stronger effect = higher value

Cc1ccc(N(CC(N)=O)C2SC(=O)N(C)C2=O)cc1 (configuration not stated)
inactive: growth inhibition [1] -11.9% | growth inhibition [2] -7.83% | viability increase [3] -2.96% | viability [4] 97.8% | viability [5] 102% | inhibition [6] 1.09% | RAM network inhibition [7] 3.14%

COc1ccc(NC(=O)c2cnc3ccccn3c2=O)cc1OC
inactive: growth inhibition [1] -5.08% | growth inhibition [2] 4.28% | viability increase [3] -0.04% | viability [4] 101% | viability [5] 91.3% | inhibition [6] 0.665% | RAM network inhibition [7] 1.96%

CCN1CCN(C(=O)Cn2c(=O)sc3ccccc32)CC1
inactive: growth inhibition [1] -10.6% | growth inhibition [2] 4.76% | viability increase [3] -2.64% | viability [4] 107% | viability [5] 96.6% | inhibition [6] -0.225% | RAM network inhibition [7] 0.05%

N#Cc1nc(COc2ccccc2F)oc1NCc1ccc(F)cc1
inactive: growth inhibition [1] -5.23% | growth inhibition [2] 6.15% | viability increase [3] -4.08% | viability [4] 92.1% | viability [5] 90.7% | inhibition [6] 0.39% | RAM network inhibition [7] 8.3%

Cn1c(=O)oc2cc(S(=O)(=O)N3CCC(N4CCCCC4)CC3)ccc21
inactive: growth inhibition [1] -15.8% | growth inhibition [2] -13.1% | viability increase [3] -1.67% | viability [4] 98.7% | viability [5] 93% | inhibition [6] -0.02% | RAM network inhibition [7] 1.06%

Cc1cc(NC(=O)c2cc(CC(C)C)on2)no1
inactive: growth inhibition [1] -5.71% | growth inhibition [2] -12.5% | viability increase [3] -1.75% | viability [4] 106% | viability [5] 94.5% | inhibition [6] 0.67% | RAM network inhibition [7] 6.04%

Cc1cc(C)n(S(=O)(=O)c2ccc(Cl)c(Cl)c2Cl)n1
inactive: growth inhibition [1] -8.03% | growth inhibition [2] 4.29% | viability increase [3] -4.34% | viability [4] 86% | viability [5] 84.6% | inhibition [6] 1.17% | RAM network inhibition [7] 3.65%

O=C(COC(=O)c1ccc(S(=O)(=O)N2CCOCC2)cc1)NC1CCCCCC1
inactive: growth inhibition [1] -5.28% | growth inhibition [2] -3.04% | viability increase [3] 0.74% | viability [4] 101% | viability [5] 105% | inhibition [6] 1.42% | RAM network inhibition [7] 3.1%

CCOc1ccc(C2c3c(oc4ccccc4c3=O)C(=O)N2c2ccc(C)cn2)cc1OC (configuration not stated)
inactive: growth inhibition [1] -7.41% | growth inhibition [2] 2.13% | viability increase [3] -4.09% | viability [4] 81.4% | viability [5] 83.7% | inhibition [6] 1.88% | RAM network inhibition [7] 4.03%

COc1ccc(C(=O)c2coc3ccc(O)c(CN4CCOCC4)c23)cc1
inactive: growth inhibition [1] -5.46% | growth inhibition [2] -12% | viability increase [3] -4.42% | viability [4] 77.2% | viability [5] 80.3% | inhibition [6] 1.79% | RAM network inhibition [7] -1.13%

CCSC1=C(C#N)C(c2ccc(C)s2)CC(=O)N1 (configuration not stated)
inactive: growth inhibition [1] -16.1% | growth inhibition [2] -6.45% | viability increase [3] -0.29% | viability [4] 95.8% | viability [5] 94.1% | inhibition [6] 0.425% | RAM network inhibition [7] 0.57%

COCCCNC(=O)Cn1ncc2ccsc2c1=O
inactive: growth inhibition [1] -4.86% | growth inhibition [2] 3.33% | viability increase [3] 1.3% | viability [4] 107% | viability [5] 101% | inhibition [6] -0.05% | RAM network inhibition [7] -0.97%

CCOC(=O)COc1ccc2cc(C(=O)OCC)c(=O)oc2c1
inactive: growth inhibition [1] -4.38% | growth inhibition [2] -13.8% | viability increase [3] -0.91% | viability [4] 103% | viability [5] 96.2% | inhibition [6] 1.7% | RAM network inhibition [7] 2%

CCNc1nc(C)nc2c1oc1ccccc12
inactive: growth inhibition [1] -8.28% | growth inhibition [2] -30.6% | viability increase [3] 0.92% | viability [4] 101% | viability [5] 89.5% | inhibition [6] 1.81% | RAM network inhibition [7] 3.64%

Cc1cc(OCC(=O)C(C)(C)C)c2c(C)c(C)c(=O)oc2c1
inactive: growth inhibition [1] -18.8% | growth inhibition [2] -20.7% | viability increase [3] -6.01% | viability [4] 79.9% | viability [5] 73.8% | inhibition [6] 0.31% | RAM network inhibition [7] 6.85%

CC1CCCN(c2nc3c(c(=O)[nH]c(=O)n3C)n2CCSc2ncccn2)C1 (configuration not stated)
inactive: growth inhibition [1] -2.51% | growth inhibition [2] 2.04% | viability increase [3] -3.17% | viability [4] 97% | viability [5] 96.8% | inhibition [6] 1.14% | RAM network inhibition [7] 2.7%

O=C(CSc1nnc(Cc2cc(=O)[nH]c(=O)[nH]2)n1-c1ccc(F)cc1)N1CCCCC1
inactive: growth inhibition [1] -4.41% | growth inhibition [2] 1.35% | viability increase [3] -0.28% | viability [4] 104% | viability [5] 105% | inhibition [6] 0.87% | RAM network inhibition [7] 2.55%

O=C(CCS(=O)(=O)c1cccc2nonc12)NC1CCCCCC1
inactive: growth inhibition [1] -7.86% | growth inhibition [2] -9.46% | viability increase [3] -4.43% | viability [4] 86.7% | viability [5] 84.5% | inhibition [6] 0.855% | RAM network inhibition [7] 0.93%

CC1CCCCC1NC(=O)c1nnc(Cc2ccc(Cl)cc2)o1 (configuration not stated)
inactive: growth inhibition [1] -9.84% | growth inhibition [2] -0.745% | viability increase [3] 3.87% | viability [4] 104% | viability [5] 90.8% | inhibition [6] 1.07% | RAM network inhibition [7] 9.76%

CCOC(=O)c1sc(NC(=O)c2ccco2)nc1C
inactive: growth inhibition [1] -9.56% | growth inhibition [2] -2.94% | viability increase [3] -1.31% | viability [4] 94.5% | viability [5] 91.8% | inhibition [6] 1.66% | RAM network inhibition [7] 3.98%

O=C(NC1CCCCC1)N1CCCc2ccccc21
inactive: growth inhibition [1] 2.93% | growth inhibition [2] -1.39% | viability increase [3] -4.89% | viability [4] 86.1% | viability [5] 84% | inhibition [6] 0.345% | RAM network inhibition [7] -1.17%

Nc1nnc(CCc2ccccc2)s1
inactive: growth inhibition [1] -1.91% | growth inhibition [2] 8.1% | viability increase [3] 0.12% | viability [4] 96.2% | viability [5] 98.9% | inhibition [6] 1.77% | RAM network inhibition [7] 0.62%

O=C(CSc1nc(-c2ccco2)cc(C(F)(F)F)n1)NC1CCCC1
inactive: growth inhibition [1] -9.81% | growth inhibition [2] 5.25% | viability increase [3] -0.46% | viability [4] 89.3% | viability [5] 89.5% | inhibition [6] 0.995% | RAM network inhibition [7] 1%

Cc1cc2nc(-c3cccc(NC(=O)c4ccc(Br)o4)c3C)oc2cc1C
inactive: growth inhibition [1] -0.715% | growth inhibition [2] -9.59% | viability increase [3] 3.53% | viability [4] 87% | viability [5] 84.2% | inhibition [6] 2.33% | RAM network inhibition [7] 2.65%

CCCC12CN3CC(CCC)(CN(C1)C3C(O)C(O)C(O)CO)C2=O (configuration not stated)
inactive: growth inhibition [1] 4.31% | growth inhibition [2] 7.78% | viability increase [3] 0.62% | viability [4] 99.7% | viability [5] 100% | inhibition [6] 1.27% | RAM network inhibition [7] 3.47%

C=CCn1c(NC(C)c2cc(Cl)ccc2O)nc2ccccc21 (configuration not stated)
inactive: growth inhibition [1] -8.04% | growth inhibition [2] -0.215% | viability increase [3] -0.96% | viability [4] 68.6% | viability [5] 65.1% | inhibition [6] 0.29% | RAM network inhibition [7] -1.03%

COc1ccc(-n2nc(C(=O)N3CCC(C#N)CC3)c3c4ccccc4n(C)c3c2=O)cc1
inactive: growth inhibition [1] -14.9% | growth inhibition [2] -27% | viability increase [3] -4.6% | viability [4] 92.2% | viability [5] 88.9% | inhibition [6] 1.95% | RAM network inhibition [7] 7.49%

Cc1ccc(S(=O)(=O)N2CCCC(C(=O)N(Cc3cccs3)C3CC3)C2)cc1 (configuration not stated)
inactive: growth inhibition [1] -7.06% | growth inhibition [2] -14.9% | viability increase [3] -0.66% | viability [4] 61.3% | viability [5] 71.5% | inhibition [6] 0.39% | RAM network inhibition [7] 7.4%

CCOC(=O)C(C)n1cnc2c(nnn2-c2cccc(Cl)c2)c1=O (configuration not stated)
inactive: growth inhibition [1] -4.37% | growth inhibition [2] -3.95% | viability increase [3] 1.78% | viability [4] 102% | viability [5] 92.6% | inhibition [6] 2.58% | RAM network inhibition [7] 4.24%

Cc1oc(C(C)(C)C)cc1C(=O)Nc1ccc(C(=O)O)cc1
inactive: growth inhibition [1] 6.25% | growth inhibition [2] -11.5% | viability increase [3] 2.02% | viability [4] 103% | viability [5] 91% | inhibition [6] 0.6% | RAM network inhibition [7] -1.87%

CN(C)S(=O)(=O)c1ccc(-c2ccccc2)cc1
inactive: growth inhibition [1] -6.75% | growth inhibition [2] -4.33% | viability increase [3] 0.02% | viability [4] 91.9% | viability [5] 90.6% | inhibition [6] 0.455% | RAM network inhibition [7] 8.77%

Cc1ccc(Cl)cc1NC(=O)COC(=O)C1CCCC1
inactive: growth inhibition [1] -22% | growth inhibition [2] -14.1% | viability increase [3] -0.05% | viability [4] 99.1% | viability [5] 94.4% | inhibition [6] 1.32% | RAM network inhibition [7] 1.69%

O=C(Cn1ncc2c1-c1ccccc1OC2)N1CCN(Cc2ccc3c(c2)OCO3)CC1
inactive: growth inhibition [1] -1.44% | growth inhibition [2] 10.4% | viability increase [3] -3.39% | viability [4] 84.7% | viability [5] 90.2% | inhibition [6] 1.9% | RAM network inhibition [7] 2.06%

CCn1cc(SCC(=O)NCc2ccc3c(c2)OCO3)c2ccccc21
inactive: growth inhibition [1] -9.14% | growth inhibition [2] -8.28% | viability increase [3] -1.84% | viability [4] 97.9% | viability [5] 92.7% | inhibition [6] 0.495% | RAM network inhibition [7] 3.73%

COCCN(CCOC)C(=O)c1cc2sc3ccccc3c2s1
inactive: growth inhibition [1] -6.12% | growth inhibition [2] -4.95% | viability increase [3] 0.72% | viability [4] 92.4% | viability [5] 90.4% | inhibition [6] 0.11% | RAM network inhibition [7] 0.31%

CCOC(=O)c1sc(NC(=O)C2CC2)cc1C
inactive: growth inhibition [1] -9.29% | growth inhibition [2] -0.985% | viability increase [3] 0.54% | viability [4] 99.5% | viability [5] 89.4% | inhibition [6] 2.37% | RAM network inhibition [7] 0.98%
